How the values were obtained:
[1] = molecular target: Epidermal growth factor receptor (Homo sapiens, UniProt P00533); assay: Inhibition of human recombinant cytoplasmic GST-tagged EGFR (668 to 1210 residues) expressed in baculovirus using TK-substrate-biotin preincubated for 15 mins followed by substrate addition measured after 60 mins by FRET-based Z'-Lyte assay
[2] = system: NCI-H1975; assay: Antiproliferative activity against human NCI-H1975 cells harboring EGFR L858R/T790M double mutant; type: functional, cell-based
Method in brief: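 A431 was grown in EMEM with 10% FBS; HCC827 and NCI-H1975 were grown in RPMI-1640 with 10% FBS. Cell viability experiments were repeated at least three times.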

[3] = molecular target: Epidermal growth factor receptor (Homo sapiens, UniProt P00533, L858R/T790M); assay: Inhibition of human recombinant cytoplasmic GST-tagged EGFR T790M/L858R double mutant (668 to 1210 residues) expressed in baculovirus using TK-substrate-biotin preincubated for 15 mins followed by substrate addition measured after 60 mins by FRET-based Z'-Lyte assay
Epidermal growth factor receptor (Homo sapiens, UniProt P00533, L858R/T790M), sequence (P00533 25-1210 T790M/L858R limits assumed): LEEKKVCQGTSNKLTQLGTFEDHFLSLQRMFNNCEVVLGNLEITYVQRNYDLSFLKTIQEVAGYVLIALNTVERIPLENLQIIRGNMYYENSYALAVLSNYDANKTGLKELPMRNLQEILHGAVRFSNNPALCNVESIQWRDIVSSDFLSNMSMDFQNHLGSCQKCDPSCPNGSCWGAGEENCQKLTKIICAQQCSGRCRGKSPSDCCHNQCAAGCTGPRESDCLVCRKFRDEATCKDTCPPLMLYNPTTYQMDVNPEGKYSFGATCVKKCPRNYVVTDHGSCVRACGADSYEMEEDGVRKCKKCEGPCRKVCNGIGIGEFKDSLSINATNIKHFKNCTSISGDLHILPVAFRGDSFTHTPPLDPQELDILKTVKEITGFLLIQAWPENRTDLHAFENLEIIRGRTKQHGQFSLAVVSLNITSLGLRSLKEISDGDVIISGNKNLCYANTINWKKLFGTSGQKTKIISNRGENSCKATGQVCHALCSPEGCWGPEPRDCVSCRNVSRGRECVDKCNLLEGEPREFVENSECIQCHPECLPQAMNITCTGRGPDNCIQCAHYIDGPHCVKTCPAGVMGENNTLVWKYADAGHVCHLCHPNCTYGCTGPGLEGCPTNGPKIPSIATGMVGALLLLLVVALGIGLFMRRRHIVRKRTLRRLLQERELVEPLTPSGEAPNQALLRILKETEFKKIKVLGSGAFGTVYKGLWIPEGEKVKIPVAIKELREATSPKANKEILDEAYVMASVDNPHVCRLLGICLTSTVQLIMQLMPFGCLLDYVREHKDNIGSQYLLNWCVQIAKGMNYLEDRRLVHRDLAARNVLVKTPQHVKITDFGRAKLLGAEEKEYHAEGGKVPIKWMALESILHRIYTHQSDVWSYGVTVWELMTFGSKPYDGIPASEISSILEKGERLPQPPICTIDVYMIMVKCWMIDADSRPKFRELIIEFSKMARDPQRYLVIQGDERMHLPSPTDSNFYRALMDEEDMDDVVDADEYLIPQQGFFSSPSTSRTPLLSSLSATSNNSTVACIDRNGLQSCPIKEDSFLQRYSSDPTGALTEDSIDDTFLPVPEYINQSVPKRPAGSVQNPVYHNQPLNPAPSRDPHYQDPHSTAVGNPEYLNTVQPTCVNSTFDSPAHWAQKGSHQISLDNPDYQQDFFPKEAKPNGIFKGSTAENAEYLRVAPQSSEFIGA

[4] = system: HCC827; assay: Antiproliferative activity against human HCC827 cells harboring EGFR E746-A750 deletion mutant; type: functional, cell-based
[5] = system: A-431; assay: Antiproliferative activity against human A431 cells harboring wild-type EGFR; type: functional, cell-based
[6] = molecular target: Epidermal growth factor receptor (Homo sapiens, UniProt P00533, L858R); assay: Inhibition of human recombinant cytoplasmic GST-tagged EGFR L858R mutant expressed in baculovirus using TK-substrate-biotin preincubated for 15 mins followed by substrate addition measured after 60 mins by FRET-based Z'-Lyte assay
Epidermal growth factor receptor (Homo sapiens, UniProt P00533, L858R), sequence (P00533 25-1210 L858R limits assumed): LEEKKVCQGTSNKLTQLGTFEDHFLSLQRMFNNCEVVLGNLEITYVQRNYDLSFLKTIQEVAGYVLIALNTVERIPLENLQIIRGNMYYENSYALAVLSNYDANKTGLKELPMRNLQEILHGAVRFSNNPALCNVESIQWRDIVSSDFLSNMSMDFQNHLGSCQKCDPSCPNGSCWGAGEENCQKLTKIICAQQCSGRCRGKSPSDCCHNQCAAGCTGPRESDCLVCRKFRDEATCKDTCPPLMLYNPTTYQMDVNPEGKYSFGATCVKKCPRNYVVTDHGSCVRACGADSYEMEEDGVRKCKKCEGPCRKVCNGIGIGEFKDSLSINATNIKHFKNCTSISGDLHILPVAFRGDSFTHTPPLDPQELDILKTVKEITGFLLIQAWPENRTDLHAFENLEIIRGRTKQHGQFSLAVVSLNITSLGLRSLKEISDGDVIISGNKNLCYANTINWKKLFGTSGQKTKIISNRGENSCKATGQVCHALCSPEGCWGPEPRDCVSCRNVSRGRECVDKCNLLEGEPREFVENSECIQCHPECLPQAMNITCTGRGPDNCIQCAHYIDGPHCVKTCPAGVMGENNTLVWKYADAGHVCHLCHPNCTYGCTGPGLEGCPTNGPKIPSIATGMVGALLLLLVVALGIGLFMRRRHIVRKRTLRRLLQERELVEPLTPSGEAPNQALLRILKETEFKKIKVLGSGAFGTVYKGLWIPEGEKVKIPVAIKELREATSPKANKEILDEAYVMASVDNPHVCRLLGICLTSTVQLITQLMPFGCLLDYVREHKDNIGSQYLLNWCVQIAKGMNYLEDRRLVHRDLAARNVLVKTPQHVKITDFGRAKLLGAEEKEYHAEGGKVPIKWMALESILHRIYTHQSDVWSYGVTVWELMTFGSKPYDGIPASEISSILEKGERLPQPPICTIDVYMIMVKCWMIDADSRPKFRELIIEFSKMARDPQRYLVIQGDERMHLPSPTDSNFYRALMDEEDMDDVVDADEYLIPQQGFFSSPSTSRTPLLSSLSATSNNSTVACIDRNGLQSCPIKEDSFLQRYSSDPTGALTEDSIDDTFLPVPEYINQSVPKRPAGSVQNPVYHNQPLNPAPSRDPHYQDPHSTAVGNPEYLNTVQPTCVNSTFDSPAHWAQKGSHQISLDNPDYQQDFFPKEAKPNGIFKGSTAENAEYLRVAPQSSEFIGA

[7] = species on record: Homo sapiens; assay: Selectivity ratio of IC50 for human recombinant cytoplasmic GST-tagged EGFR (668 to 1210 residues) to IC50 for human recombinant cytoplasmic GST-tagged EGFR T790M/L858R double mutant (668 to 1210 residues)
Method in brief: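 HTRF kinase assay on wild-type EGFR and the T790M/L858R mutant, with TK-substrate-biotin, ATP, 1 mM DTT, 1 mM MnCl2 and 5 mM MgCl2. Serially diluted compounds in 1% DMSO were preincubated with kinase for 15 min. The reaction was started with ATP plus substrate, run 60 min at room temperature, then stopped with Strep-XL665/TK Ab-Cryptate and read after 1 h. Run in duplicate, at least three independent IC50 determinations.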

[8] = Intrinsic clearance in dog liver microsomes; type: ADME, Canis lupus familiaris, microsome; details: read-out: CLH
[9] = Half life in human hepatocytes; type: ADME, cell-based, Hepatocyte
[10] = Intrinsic clearance in rat liver microsomes; type: ADME, microsome; details: read-out: CLH
[11] = Oral bioavailability in Sprague-Dawley rat at 10 mg/kg administered via gavage after 24 hrs by LC-MS/MS analysis; type: ADME, organism-based; details: in vivo
Method in brief: (§1)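 Male Sprague-Dawley rats (200-240 g) received 1 mg/kg by tail-vein injection in 2% DMSO, 20% PEG400 and 78% buffered saline, or 10 mg/kg by oral gavage in 0.5% methylcellulose. Orbital sinus blood was drawn into heparinized tubes at 2, 5, 15 and 30 min and at 1, 2, 4, 8, 12 and 24 h, then centrifuged. Plasma was measured by LC/MS/MS in SRM mode, with non-compartmental analysis.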

[12] = Cmax in Sprague-Dawley rat at 10 mg/kg, po administered via gavage after 24 hrs by LC-MS/MS analysis; type: ADME, organism-based; design: dose 10 mg/kg, route oral; details: in vivo; method in brief: as §1
[13] = Intrinsic clearance in monkey liver microsomes; type: ADME, Macaca mulatta, microsome; details: rhesus monkey, read-out: CLH
[14] = Clearance in Sprague-Dawley rat at 1 mg/kg, iv after 24 hrs by LC-MS/MS analysis; type: ADME, organism-based; details: in vivo; method in brief: as §1
[15] = Half life in dog liver microsomes; type: ADME, Canis lupus familiaris, microsome
[16] = Intrinsic clearance in mouse liver microsomes; type: ADME, microsome; details: read-out: CLH
[17] = Intrinsic clearance in rat hepatocytes assessed per million cells; type: ADME, cell-based, Hepatocyte
[18] = Half life in monkey liver microsomes; type: ADME, Macaca mulatta, microsome; details: rhesus monkey
[19] = MRT in Sprague-Dawley rat at 1 mg/kg, iv by LC-MS/MS analysis; type: ADME, organism-based; details: in vivo; method in brief: as §1
[20] = Half life in mouse liver microsomes; type: ADME, microsome
[21] = Half life in rat hepatocytes; type: ADME, cell-based, Hepatocyte
[22] = MRT in Sprague-Dawley rat at 10 mg/kg, po administered via gavage by LC-MS/MS analysis; type: ADME, organism-based; details: in vivo; method in brief: as §1
[23] = Tmax in Sprague-Dawley rat at 10 mg/kg, po administered via gavage by LC-MS/MS analysis; type: ADME, organism-based; details: in vivo; method in brief: as §1
[24] = Half life in rat liver microsomes; type: ADME, microsome
[25] = Half life in Sprague-Dawley rat at 1 mg/kg, iv by LC-MS/MS analysis; type: ADME, organism-based; details: in vivo
Method in brief: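 Male Sprague-Dawley rats (200-240 g) were dosed either by tail vein at 1 mg/kg in 2% DMSO/20% PEG400/78% buffered saline or by oral gavage at 10 mg/kg in 0.5% methylcellulose. Blood was drawn by orbital sinus puncture at 2 min to 24 h into heparin, and plasma was analysed by LC/MS/MS in SRM mode. Parameters came from non-compartmental analysis.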

Epidermal growth factor receptor (Homo sapiens, UniProt P00533), sequence (P00533 whole entry, the tested form may be a part): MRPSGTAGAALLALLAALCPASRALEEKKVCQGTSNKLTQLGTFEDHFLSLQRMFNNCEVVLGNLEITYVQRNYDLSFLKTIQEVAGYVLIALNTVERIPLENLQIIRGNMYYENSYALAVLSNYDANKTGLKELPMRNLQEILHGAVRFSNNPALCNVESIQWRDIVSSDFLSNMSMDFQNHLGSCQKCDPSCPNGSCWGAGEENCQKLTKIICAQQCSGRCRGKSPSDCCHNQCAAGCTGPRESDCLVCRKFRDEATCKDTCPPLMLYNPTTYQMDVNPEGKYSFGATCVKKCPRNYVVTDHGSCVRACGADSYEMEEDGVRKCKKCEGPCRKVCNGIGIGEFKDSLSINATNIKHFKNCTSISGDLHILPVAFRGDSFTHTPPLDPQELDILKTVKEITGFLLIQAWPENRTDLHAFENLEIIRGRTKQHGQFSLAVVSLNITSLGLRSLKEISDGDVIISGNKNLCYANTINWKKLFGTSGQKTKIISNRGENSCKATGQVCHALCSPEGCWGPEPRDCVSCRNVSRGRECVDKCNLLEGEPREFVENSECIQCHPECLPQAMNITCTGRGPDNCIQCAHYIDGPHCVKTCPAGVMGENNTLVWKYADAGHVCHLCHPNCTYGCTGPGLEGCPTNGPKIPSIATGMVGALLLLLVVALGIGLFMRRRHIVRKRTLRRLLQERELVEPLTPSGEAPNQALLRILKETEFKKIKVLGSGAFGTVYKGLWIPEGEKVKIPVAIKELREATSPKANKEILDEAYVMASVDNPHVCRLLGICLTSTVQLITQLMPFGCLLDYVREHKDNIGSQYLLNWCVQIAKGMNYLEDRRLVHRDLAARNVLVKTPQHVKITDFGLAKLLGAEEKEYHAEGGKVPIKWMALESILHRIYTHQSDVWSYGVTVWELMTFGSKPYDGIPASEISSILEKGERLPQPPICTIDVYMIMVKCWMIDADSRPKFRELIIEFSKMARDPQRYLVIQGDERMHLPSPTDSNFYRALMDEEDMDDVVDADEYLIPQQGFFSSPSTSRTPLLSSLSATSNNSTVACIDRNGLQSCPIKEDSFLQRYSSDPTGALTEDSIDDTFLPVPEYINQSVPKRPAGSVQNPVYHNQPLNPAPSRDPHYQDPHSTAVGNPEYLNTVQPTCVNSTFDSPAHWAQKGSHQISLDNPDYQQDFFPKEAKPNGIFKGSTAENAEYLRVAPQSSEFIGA

Structure (SMILES)	IC50 ([1]; read-out: IC50)	IC50 [2]	IC50 [3]	IC50 [4]	IC50 [5]	IC50 [6]	Ratio IC50 [7]	further results
C=CC(=O)Nc1cc(Nc2cc(-c3cn4c5c(cccc35)CCC4)ncn2)c(OC)cc1N(C)CCN(C)C	3.1 nM	37.8 nM	2.6 nM	24.3 nM	122 nM	1.2 nM	–	–
C=CC(=O)Nc1cc(Nc2nccc(-c3cn4c5c(cccc35)CCC4)n2)c(OC)cc1N1CC(CN(C)C)C1	202 nM	166 nM	6.7 nM	290 nM	1470 nM	11.6 nM	–	–
C=CC(=O)Nc1cc(Nc2cc(-c3cn4c5c(cccc35)CCC4)nc(OC)n2)c(OC)cc1N(C)CCN(C)C	543 nM	–	22 nM	–	–	181 nM	–	–
C=CC(=O)Nc1cc(Nc2cc(-c3cn(C)c4ccccc34)nc(OC)n2)c(OC)cc1N(C)CCN(C)C	636 nM	210 nM	10.9 nM	925 nM	> 10000 nM	123 nM	–	–
C=CC(=O)Nc1cc(Nc2nccc(-c3cn4c5c(cccc35)CCC4)n2)c(OC)cc1N1CCN(C)CC1	877 nM	–	55.5 nM	–	–	64.3 nM	15.8	–
C=CC(=O)Nc1cc(Nc2nccc(-n3cc(C)c4ccccc43)n2)c(OC)cc1N(C)CCN(C)C	715 nM	–	287 nM	–	–	186 nM	2.5	–
C=CC(=O)Nc1cc(Nc2nccc(-c3cn4c5c(cccc35)CCC4)n2)c(OC)cc1N(C)CCO	838 nM	–	34.8 nM	–	–	192 nM	24.1	–
C=CC(=O)Nc1cc(Nc2nccc(-c3cn4c5c(cccc35)CCC4)n2)c(OC)cc1N1CCNC(=O)C1	–	–	1230 nM	–	–	428 nM	–	IC50 [1]: Not Active
C=CC(=O)Nc1cc(Nc2nccc(-n3ncc4ccccc43)n2)c(OC)cc1N(C)CCN(C)C	–	–	> 600 nM	–	–	> 600 nM	–	IC50 [1]: Not Active
C=CC(=O)Nc1cc(Nc2cc(-c3cn(C)c4ccccc34)ncn2)c(OC)cc1N(C)CCN(C)C	2.3 nM	33.8 nM	1.6 nM	16.2 nM	128 nM	2.2 nM	–	–
C=CC(=O)Nc1cc(Nc2ncnc(-c3cn(C)c4ccccc34)c2F)c(OC)cc1N(C)CCN(C)C	32.1 nM	–	94.8 nM	–	–	9.9 nM	0.34	–
C=CC(=O)Nc1cc(Nc2nccc(-c3cn4c5c(cccc35)CCC4)n2)c(OC)cc1N1CCC(CN(C)C)C1 (stereo unspecified)	8.8 nM	99.9 nM	1.9 nM	71.7 nM	514 nM	4 nM	–	–
C=CC(=O)Nc1cc(Nc2nccc(-c3cn4c5c(cccc35)CCC4)n2)c(OC)cc1N(C)CC(=O)N(C)C	> 1000 nM	–	278 nM	–	–	498 nM	> 3.6	–
C=CC(=O)Nc1cc(Nc2ncnc(-c3cn(C)c4ccccc34)c2OC)c(OC)cc1N(C)CCN(C)C	222 nM	–	212 nM	–	–	55.5 nM	1	–
C=CC(=O)Nc1cc(Nc2nccc(-c3cn4c5c(cccc35)CCC4)n2)c(OC)cc1N(C)CCN(C)C(C)=O	> 1000 nM	–	188 nM	–	–	386 nM	> 5.3	–
C=CC(=O)Nc1cc(Nc2nccc(-c3cn(C)c4ccccc34)n2)c(OC)cc1N(C)CCN(C)C [OSIMERTINIB]	–	[…]	–	–	–	–	–	CLint scaled [8]: […]; half-life [9]: […]; CLint scaled [10]: […]; bioavailability [11]: […]; Cmax [12]: […]; CLint scaled [13]: […]; clearance [14]: […]; half-life [15]: […]; CLint scaled [16]: […]; CLH [17]: […]; half-life [18]: […]; MRT [19]: […]; half-life [20]: […]; half-life [21]: […]; MRT [22]: […]; Tmax [23]: […]; half-life [24]: 62.4 min; half-life [25]: […]
C=CC(=O)Nc1cc(Nc2cc(-c3cn(C)c4ccccc34)nc(C)n2)c(OC)cc1N(C)CCN(C)C	192 nM	–	60.6 nM	–	–	46.5 nM	3.2	–
C=CC(=O)Nc1cc(Nc2nccc(-c3cn4c5c(cccc35)CCC4)n2)c(OC)cc1N1CC(N(C)C)C1	63.9 nM	143 nM	4.9 nM	98.2 nM	1120 nM	13.6 nM	–	–
C=CC(=O)Nc1cc(Nc2nc(OC)cc(-c3cn(C)c4ccccc34)n2)c(OC)cc1N(C)CCN(C)C	685 nM	320 nM	13 nM	1170 nM	> 10000 nM	155 nM	–	–
C=CC(=O)Nc1cc(Nc2nccc(-c3cn4c5c(cccc35)CCC4)n2)c(OC)cc1N1CC(CCN(C)C)C1	251 nM	–	11.8 nM	–	–	14.5 nM	21.3	–

From ChEMBL document CHEMBL4052618, “Design, synthesis, SAR discussion, in vitro and in vivo evaluation of novel selective EGFR modulator to inhibit L858R/T790M double mutants” (Eur J Med Chem, 2017)
